Measured values: the EternaBench riboswitch data

Test system: MS2 coat protein
Assay: apparent Kd, MS2 coat protein; higher = weaker binding; RNA-MaP array; FMN 200 µM where present
Outline: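 Designs were transcribed by stalled E. coli RNA polymerase on Illumina sequencing-chip clusters. They were titrated with SNAP-549-labelled MS2 coat protein from 0.7 or 1.5 nM, doubling to 3 µM, without and then with constant ligand. Buffer: 100 mM Tris-HCl pH 7.5, 80 mM KCl, 4 mM MgCl2, BSA, DTT, yeast tRNA, Tween-20. Green signal was normalised to red-channel RNA signal and control-cluster median Fmax. Apparent Kd is the median of filtered per-cluster binding-curve fits.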

[1] = designed as: OFF switch for flavin mononucleotide, no ligand
[2] = ligand present: flavin mononucleotide, designed as: OFF switch for flavin mononucleotide
[3] = designed as: ON switch for flavin mononucleotide, no ligand
[4] = ligand present: flavin mononucleotide, designed as: ON switch for flavin mononucleotide

| Sequence | apparent Kd [1] | apparent Kd [2] | apparent Kd [3] | apparent Kd [4] |
| --- | --- | --- | --- | --- |
| UGAUAACAUGUAGGAUAUCCAGCAUUGACCAUCGGAGAAGGACAUGAGGAUCACCCAUGUACCGAUACAAUGGGAUAAUGGAAU | 15.5 nM | 17.2 nM | – | – |
| GGGAACAUCGGAGGAUAUCAUGUAAAUACAUGAGGAUCACCCAUGUCGAUGGAGACAUCGGAGAUUGAGAAGGCCGAUGUACCG | – | – | 173 nM | 9.66 nM |
| GAAUGGGUAGAAGGACAUGAGGAUCACCCAUGUAGUGUGACUAAGGAUAUUAGAGAAGAUUGACGUAAGAAGGUAGAUGUGAGG | 134 nM | 117 nM | – | – |
| CUUAUGCGGCAGGAUAUCGUGCUUUUCGAGCAGCGAGAAGGGUCUACAUGAGGAUCACCCAUGUCAGUGGCUCU | 18.3 nM | 37.8 nM | – | – |
| UGGCACUAGGGAGGAUAUGGGAAGAUACAUGAGGAUCACCCAUGUUUAAGAAUGCCGAGAGGCAACUAGAAGGCCCUAGUACCU | – | – | 486 nM | 19.3 nM |
| UUACCUUAUGAGAAGGCGGUCAUGAAACAUGAUCGAGGAUAUCAUGUAAACAUGAGGAUCACCCAUGUAUGGGUAUUAUGGUAC | – | – | 165 nM | 31.8 nM |
| GGUGGACAUGAGGAUCACCCAUGUGAGGAUAUCGGCCGGUUCGUGGUGGCUGGCGUCUCGAGAAGGCACAUAGU | 153 nM | 129 nM | – | – |
| GGGUACAUCGGAGGAUAUCAUGUAAAUACAUGAGGAUCACCCAUGUCGAUGGAGAGAUCGGAGAUUGAGAAGGCCGAUGUACCG | – | – | 97.4 nM | 41 nM |
| UCGACCAGCGCCAGCCGAACAUGAGGAUCACCCAUGUACUCCAGAAGGCCGCCCAAGAACGGAGUGGAGGAUAUGGAGGUUCUC | – | – | 38 nM | 35.5 nM |
| AUAGUGCGCGAGAAGGACGUACCACAUGUGGAUCACCUAUAUAAGGAACGUAGGAUAUUGCACAUGAGGAUCACCCAUGUGGAU | – | – | 41.4 nM | 34.1 nM |
| UUCUUCUGAGGAUAUACAUAGAUUUACAUGAGGAUCACCCAUGUUCCUCUAUGUAUAAAUGUAGAAGGCAGAAGUU | 16.9 nM | 91.2 nM | – | – |
| ACAGGUUAAGGAUAUACAUGAGGAUCACCCAUGUCGAGUAUCUUGUCAUGCCGCCCAUGUAGAAGGUAACAUGG | 13.5 nM | 17 nM | – | – |
| AUCAGCUCGUCAGGAUAUACGUCACUGCGUCAGCAGUGUGGUAAGGUCACAUGAGGAUCACCCAUGUAGAAGGGACGAGCUGAU | 9.4 nM | 117 nM | – | – |
| UUUAUGUGAGGAUAUCAGUAGUAAAAAAAUAAAAUUACUACUGAGAAGGCACAUGAGGAUCACCCAUGUGCUUC | 19.5 nM | 15.1 nM | – | – |
| GGAUGAGAAACUCAUCCAAUACGAACAUGAGGAUCACCCAUGUAGGAUAUGCUACUCAAAGAGUAGCAGAAGGACAUGUGCCUU | 30 nM | 254 nM | – | – |
| AGCGGCGCGGACCACCGCAAAACCAGAAGGACAUGAGGAUCACCCAUGUAACAAAACAGGGCGGUGUAGGAUAUGGCAGACCCA | 10.8 nM | 9.16 nM | – | – |
| AUAUCCGAAGCAGGAUAUCGACGAGGUGUCGAGGUAGAGCGUACUCACAUGAGGAUCACCCAUGUCGAGAAGGGCUACAGGAUA | 27.8 nM | 52.2 nM | – | – |
| UUCAUGUGAGGAUAUGUGUACUGCUUUCUGUUUAGAUGUACACAGAAGGCACAUGAGGAUCACCCAUGUAGUAC | 45.5 nM | 31.8 nM | – | – |
| CAGGUAGACUGAGGAUAUACAUGACUUAGUCUAUCUAGGUCAUAAACCACAUGAGGAUCACCCAUGUAGAAGGCAGUCUGCCUG | 17 nM | 19.8 nM | – | – |
| GCGUAUAUAAGAUUUAUAAAACAGUCAGAAGGUGAUAAGACGACAUGAGGAUCACCCAUGUAAUUCAAGGAUAUGAUCAUACGC | – | – | 54.3 nM | 23.3 nM |
| AUUAAUUUGUAGAAGGACGACUAUUAAUAUUUCGUAGGAUAUACUAUUUACAUGAGGAUCACCCAUGUUUAAAUGGAACAAUGU | 8.1 nM | 11.8 nM | – | – |
| AUAAGUGCAGGAUAUACGAAAUGCUAGCGAAAGCUAGCAUAACAUGAGGAUCACCCAUGUAGAAGGGCACAAUA | 28.4 nM | 21.5 nM | – | – |
| AAUGGCGCGAUAGCGCUAAUUAAAACAUGAGGAUCACCCAUGUAGGAUAUCCUACCGAAAUGGUAGGAGAAGGACAAGCAAUGA | 23.5 nM | 18.7 nM | – | – |
| CACUUGGCAGGAUAUGCAAUUUUAGACAUGAGGAUCACCCAUGUGAUCAUUCCAUAUUAUGCAGAAGGGCCUAAAC | 199 nM | 747 nM | – | – |
| CGACACCACACAGGAUAUGCUGGACUUUGUCCAGCAGAAGGGUGUAAACAUGAGGAUCACCCAUGUAUGGUGUCGAAAUUUAAU | – | – | 382 nM | 21.1 nM |
| UGGUACUAGGGAGGAUAUGGGAAGACACAUGAGGAUCACCCAUGUUUAAGAAUGCCGAGAGGCAACUAGAAGGCCCUAGUACCU | – | – | 71.9 nM | 7.95 nM |
| AGUACUACAGGAUAUACGAGGGAGGUCCACGUGACCCUUAUACAUGAGGAUCACCCAUGUAGAAGGGUAGUACA | 80.3 nM | 16.4 nM | – | – |
| AGCUACGUUUCGUAGCAGUGUCAUCGAGAAGGCCCUGACAUGAGGAUCACCCAUGUUGUUACAUGGGAGGAUAUCGAUGAUACC | – | – | 13.3 nM | 5.32 nM |

| Sequence | apparent Kd [1] | apparent Kd [2] | apparent Kd [3] | apparent Kd [4] |
| --- | --- | --- | --- | --- |
| UUGGGUUUGCGAGGAUAUCGUAUGUGAUUUGAACGAGAAGGCGCUAUUUAAAUUAUUUUAACAUAACAUGAGGAUCACCCAUGU | – | – | 17.4 nM | 16 nM |
| CGAUGUUAUGCAGGAUAUCUCUCUUGAAUGCGGAGAGAAGGGCAUAGGGAGACAUACGCCUUAUUACAUGAGGAUCACCCAUGU | 9.02 nM | 7.92 nM | – | – |
| AUAAAACAAAACCACACAUGAGGAUCACCCAUGUCAAGAUUACAGGAUAUCCGGCAGAGAUGCAAGGAGAAGGGUGAUCCCAAA | – | – | 17.3 nM | 56.9 nM |
| ACUUGCUUGCAGAAGGGUGACAUGAGGAUCACCCAUGUAGCGUGCCGGCGUAAAGUCAGCGCGCCACAGGAUAUGCAGGCCUCG | – | – | 65.8 nM | 44 nM |
| UGUGUGUGGCAGGAUAUGCCGGUCGUAGGACGGGUAGAAGGGUCUACAUGAGGAUCACCCAUGUGGCCGGUUGG | 19.2 nM | 18.5 nM | – | – |
| CUUCGUAUAGAGGAUAUAGGAUACUUCGGUGUCCUAGAAGGCUGUACAUGAGGAUCACCCAUGUACUUCAGAUC | 12.1 nM | 14.3 nM | – | – |
| UGUCGGAGCAGAGGAUAUUACAUGAGGAUCACCCAUGUAUGAACCAAUAGCUGGAAACAGCAAUGUAAGAAGGCCGCUCCGACA | 5.82 nM | 28.5 nM | – | – |
| AAAACAGAUGGAGGAUAUAGUGUAUGGGCCGUAACGGGAGUAUCGCGCAGACUAGAAGGCCAUUUACAUGAGGAUCACCCAUGU | – | – | 164 nM | 56.5 nM |
| ACCCAUGUCCAAGGAUAUGUACUCACAUGAGGAUCACCCAUGUAAAAGGGAGCAGAAGGUGGUACAUGUUAGAGAAUAAUAAAC | – | – | 129 nM | 11.4 nM |
| GGACAUUUACAGAAGGGCAAAUUUUAUAGUGAAUAUUUAGUUCUGAUUUGCAGGAUAUGUGGAACAUGAGGAUCACCCAUGUCC | – | – | 13.8 nM | 6.71 nM |
| CUUUUGUGAGGAUAUUAGUAGUAAAUAAAUAAAAUUAUUACUGAGAAGGUACAUGAGGAUCACCCAUGUUCCUC | 18.3 nM | 25.5 nM | – | – |
| GUAGCAUAAUCAGGAUAUUCAGCGAAUAGAUUGACAUGAGGAUCACCCAUGUGGCGAAAGCCUAGGGAGAAGGGAUAAUGCUAC | – | – | 405 nM | 42.1 nM |
| CCCUCACAUGAGGAUCACCCAUGUCCUAGCCCGUCAGGAUAUAGCCCGCAUCCGCUGCGGCUAGAAGGGACAGCUG | – | – | 190 nM | 141 nM |
| GCGGAACAUGAGGAUCACCCAUGUAUCCCAAAUAUGGACUCACAGGAUAUCCCGAGUUGCCAGUGGGAGAAGGGUGACUCCAGA | – | – | 14.2 nM | 6.55 nM |
| CCGCAAAAUGAGGAUAUCGUAUCGGAUACGAUACGAGAAGGCGUAACAUGAGGAUCACCCAUGUGUCCUAGCGG | 14.3 nM | 17.2 nM | – | – |
| UUUUAACAUGAGGAUCACCCAUGUGAGGAUAUCGAAAUUUAUAUUUAUAUUAAUUUAACGAGAAGGCACAUUUU | 91.2 nM | 114 nM | – | – |
| UGUUACUAGUAAGGAUAUACUUGCGAUUAGCUUGUAGAAGGUACAGUCUUUUGUAUAACAUGUUUACAUGAGGAUCACCCAUGU | – | – | 10.7 nM | 8.69 nM |
| GCCGAAAAUGUGAGGAUAUACCUAUGGAAACAUAGGUAGAAGGCACAUGAGGAUCACCCAUGUGUUUCAACGGC | 21.5 nM | 107 nM | – | – |
| ACAUGAGGAUCACCCAUGUCUGCAUAGGAUAUUGAGGAUUAGGCAUAUUAUUAUGGAUUUGCCCACAAGAAGGAUGAAAUUGUU | – | – | 20.1 nM | 13.4 nM |
| AAAUACCGGUGAGGAUAUUUAUAAUAGAACUUUAUGAUAUACAUGAGGAUCACCCAUGUUACUUUAAAGAAGGCAUCGGAUAAA | 18.8 nM | 15 nM | – | – |
| UUAUAACAGUCAGGAUAUGUAACGUACAACGGCGCAGAAGGGACAUGAGGAUCACCCAUGUUAUGGUUCUGGUACUAUGACGUU | 13.2 nM | 14.9 nM | – | – |
| GGCGGUCCUUAAUGCACCUGCACAUGAGGAUCACCCAUGUACAGAAGGGCCAGCACCGAAGUAUGGCAGGAUAUGUCGCACGAG | 7.56 nM | 10.1 nM | – | – |
| GGAAGACAAAGUCUUCCAUAACGAACAUGAGGAUCACCCAUGUAGGAUAUGCUACUCAAAGAGUAGCAGAAGGACAUGUGUCUU | 28.1 nM | 129 nM | – | – |
| UCCACUACUGAGAAGGGAUACAUAUAGUUCUAGUCAGGAUAUCGAUACAGUGCAGCAUGAGGACAUGAGGAUCACCCAUGUAUU | – | – | 22.1 nM | 16.2 nM |
| CGGUGACGUGUAGGAUAUGGCGCUGGGUUUUGGCCAGAAGGACAUGAGGAUCACCCAUGUGGUAGAGGGCUGGCGGCCGCCCGU | – | 108 nM | – | – |
| AGUUUUGUACAUGAGGAUCACCCAUGUUAAUAUGUGGUAGUCAGAAGGCAUUGUUAGAGUAUAUAUGAGGAUAUGAUUAGUCAG | – | – | 58.3 nM | 27.9 nM |
| AGCUAGUCAGGAUAUACGAAAAUGUCAGAGGCUGUGAAGGGACAUGAGGAUCACCCAUGUAGAAGGGACUAGCA | 96.8 nM | 136 nM | – | – |
